Data published in ChEMBL document CHEMBL1138799, “4-benzyl- and 4-benzoyl-3-dimethylaminopyridin-2(1H)-ones, a new family of potent anti-HIV agents: optimization and in vitro evaluation against clinically important HIV mutant strains” (J Med Chem, 2004).
pIC50: −log10 of the molar value.

Assays:
[1] = system: Human immunodeficiency virus 1; experiment: Inhibitory activity against HIV-1 mutant strain 227C; assay type: functional, organism-based
Procedure, shortened: (§1)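 Mutant HIV-1 made by recombining mutant PR-RT sequence into a PR-RT-deleted HXB2 proviral clone. Serial compound concentrations plated, then virus (200 CCID50/well) and MT4 cells (30 000 cells/well; RPMI 1640, 10% FCS) added; 5 days at 37 °C, 5% CO2; viability read by MTT. EC50 = concentration giving 50% infection versus drug-free control; mock-infected cultures run in parallel for toxicity.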

[2] = system: Human immunodeficiency virus 1; experiment: Inhibitory activity against HIV-1 mutant strain 106A; assay type: functional, organism-based; procedure, shortened: as §1
[3] = system: Human immunodeficiency virus 1; experiment: Inhibitory activity against HIV-1 mutant strain 179E; assay type: functional, organism-based; procedure, shortened: as §1
[4] = system: Human immunodeficiency virus 1; experiment: Inhibitory activity against HIV-1 double mutants strain 101E and 103N; assay type: functional, organism-based; procedure, shortened: as §1
[5] = system: Human immunodeficiency virus 1; experiment: Inhibitory activity against HIV-1 mutant strain 188L; assay type: functional, organism-based; procedure, shortened: as §1
[6] = system: Human immunodeficiency virus 1; experiment: Inhibitory activity against HIV-1 mutant strain 190S; assay type: functional, organism-based; procedure, shortened: as §1
[7] = system: Human immunodeficiency virus 1; experiment: Inhibitory activity against HIV-1 mutant strain 181C; assay type: functional, organism-based; procedure, shortened: as §1
[8] = system: Human immunodeficiency virus 1; experiment: Inhibitory activity against HIV-1 mutant strain 190A; assay type: functional, organism-based; procedure, shortened: as §1
[9] = system: Human immunodeficiency virus 1; experiment: Inhibitory activity against HIV-1 double mutants strain 227L and 106A; assay type: functional, organism-based; procedure, shortened: as §1
[10] = system: Human immunodeficiency virus 1; experiment: Inhibitory activity against HIV-1 double mutants strain 100I and 103N; assay type: functional, organism-based; procedure, shortened: as §1
[11] = system: Human immunodeficiency virus 1; experiment: Inhibitory activity against HIV-1 mutant strain 100I; assay type: functional, organism-based; procedure, shortened: as §1
[12] = system: Human immunodeficiency virus 1; experiment: Inhibitory activity against HIV-1 mutant strain 138K; assay type: functional, organism-based; procedure, shortened: as §1
[13] = system: Human immunodeficiency virus 1; experiment: Inhibitory activity against HIV-1 double mutants strain 103N and 181C; assay type: functional, organism-based; procedure, shortened: as §1
[14] = system: Human immunodeficiency virus 1; experiment: Inhibitory activity against HIV-1 mutant strain 101E; assay type: functional, organism-based; procedure, shortened: as §1
[15] = system: Human immunodeficiency virus 1; experiment: Selectivity index of cytotoxic activity (CC50) to inhibitory activity (IC50) relative to LAI cell line; assay type: functional
Procedure, shortened: (§2)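 MT4 human T-lymphoblastoid cells were grown in RPMI 1640 with 10% fetal calf serum and antibiotics at 37 °C and 5% CO2. A compound concentration series was combined with HIV-1 LAI at 200 CCID50/well and 30 000 cells/well. Mock-infected cultures with the same concentrations were run in parallel to measure cytotoxicity. After 5 days, cell viability was read by MTT colorimetry. EC50 is the concentration giving 50% infection versus the drug-free control.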

[16] = system: Human immunodeficiency virus 1; experiment: Inhibitory activity against wild type HIV-1 LAI cell line; assay type: functional, organism-based; settings: Human immunodeficiency virus 1, LAI; procedure, shortened: as §2
[17] = system: Human immunodeficiency virus 1; experiment: Inhibitory activity against HIV-1 mutant strain 103N; assay type: functional, organism-based; procedure, shortened: as §1

**Q.** What does the source list for `CCc1c(C)nc(O)c(N(C)C)c1C(=O)c1cccc(/C(C)=C/C#N)c1`?
**A.** pIC50 [1]: 5.90; pIC50 [2]: 8.52; pIC50 [3]: 8.70; pIC50 [4]: 7.70; pIC50 [5]: 6.41; pIC50 [6]: 8.00; pIC50 [7]: 7.22; pIC50 [8]: 8.22; pIC50 [9]: 5.90; pIC50 [10]: 7.40; pIC50 [11]: 8.00; pIC50 [12]: 8.40; pIC50 [13]: 6.70; pIC50 [14]: 8.10; Selectivity index [15]: 63100; pIC50 [16]: 9.00; pIC50 [17]: 8.52

**Q.** How did the pIC50 [1] turn out when `CCOCn1c(Cc2ccccc2)c(C(C)C)c(=O)[nH]c1=O` [EMIVIRINE] was run?
**A.** The pIC50 was 4.10.

**Q.** What about the pIC50 [2] of the same molecule?
**A.** The pIC50 was 5.70.

**Q.** What about the pIC50 [3] of the same molecule?
**A.** The pIC50 was 7.52.

**Q.** What about the pIC50 [4] of the same molecule?
**A.** The pIC50 was 5.10.

**Q.** What about the pIC50 [5] of the same molecule?
**A.** The pIC50 was 4.40.

**Q.** What about the pIC50 [6] of the same molecule?
**A.** The pIC50 was 5.10.

**Q.** And the pIC50 [7]?
**A.** The pIC50 was 5.70.

**Q.** What about the pIC50 [8] of the same molecule?
**A.** The pIC50 was 5.80.

**Q.** What about the pIC50 [9] of the same molecule?
**A.** The pIC50 was 4.00.

**Q.** And the pIC50 [10]?
**A.** Its pIC50 is 4.60.

**Q.** What about the pIC50 [11] of the same molecule?
**A.** Its pIC50 is 7.40.

**Q.** And the pIC50 [12]?
**A.** The pIC50 was 7.15.

**Q.** And the pIC50 [13]?
**A.** The pIC50 was 4.00.

**Q.** And the pIC50 [14]?
**A.** The pIC50 was 6.92.

**Q.** What about the Selectivity index [15] of the same molecule?
**A.** The Selectivity index was 1260.

**Q.** What about the pIC50 [16] of the same molecule?
**A.** Its pIC50 is 8.10.

**Q.** And the pIC50 [17]?
**A.** Its pIC50 is 6.10.

**Q.** Which results are given for `CCc1c(C)nc(O)c(N(C)C)c1C(=O)c1cccc(/C=C/C#N)c1`?
**A.** pIC50 [1]: 6.10; pIC50 [2]: 8.70; pIC50 [3]: 9.00; pIC50 [4]: 8.00; pIC50 [5]: 6.82; pIC50 [6]: 8.22; pIC50 [7]: 8.00; pIC50 [8]: 8.22; pIC50 [9]: 6.00; pIC50 [10]: 7.70; pIC50 [11]: 8.22; pIC50 [12]: 8.30; pIC50 [13]: 7.40; pIC50 [14]: 8.10; Selectivity index [15]: 10000; pIC50 [16]: 9.00; pIC50 [17]: 8.70
